Common to all, as to type: functional
Assay [1] deals with Enterococcus faecium. Put plainly: Antibacterial activity against Enterococcus faecium L568 expressing VanS gene after 24 hrs by broth microdilution method. In outline: (§1)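 CLSI broth microdilution MIC in Müller Hinton broth with 20 mg/L CaCl2 and 10 mg/L MgCl2. Compounds were dissolved in DMSO and diluted in medium just before testing. Inoculum was 5 × 10^5 cfu/mL, incubated 24 h at 37 °C. MIC was the lowest concentration giving complete suppression of visible growth. Strains came from ATCC or an in-house collection (L-prefix).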

Assay [2] deals with Enterococcus faecalis. Put plainly: Antibacterial activity against Enterococcus faecalis L559 expressing VanS gene after 24 hrs by broth microdilution method. In outline: as §1
A general note: In broth dilution the organism is exposed to a series of concentrations in liquid medium.

Assay [3] has as its system Staphylococcus aureus. Description: Antibacterial activity against methicillin-resistant Staphylococcus aureus ND035208 after 24 hrs by broth microdilution method. In outline:
(§2)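 Broth microdilution per CLSI in Müller Hinton broth with 20 mg/L CaCl2 and 10 mg/L MgCl2. Inoculum 5 × 10^5 cfu/mL, 24 h at 37 °C. Compounds dissolved in DMSO and diluted in medium just before testing. MIC taken as lowest concentration giving complete suppression of visible growth.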

Another assay deals with Streptococcus pneumoniae. Description: Antibacterial activity against Streptococcus pneumoniae ATCC 49619 after 24 hrs by broth microdilution method.
The subject of another assay is Streptococcus pyogenes. Put plainly: Antibacterial activity against Streptococcus pyogenes L49 after 24 hrs by broth microdilution method.
Assay [4] concerns Staphylococcus aureus. Description: Antibacterial activity against methicillin-sensitive Staphylococcus aureus L819/ATCC 19636 after 24 hrs by broth microdilution method. In outline: as §1
For assay [5], the system named is Enterococcus faecalis. Put plainly: Antibacterial activity against Enterococcus faecalis L560 expressing VanA gene after 24 hrs by broth microdilution method. In outline: as §1
In assay [6] the test system is Enterococcus faecium. Description: Antibacterial activity against Enterococcus faecium L569 expressing VanA gene after 24 hrs by broth microdilution method. Summed up:
as §1

For assay [7], the system named is Staphylococcus aureus. Put plainly: Antibacterial activity against Staphylococcus aureus GISA L3798 after 24 hrs by broth microdilution method. Summed up:
as §2

In brackets after ≈: the same amount, converted by molar mass.

Consider `C=C1NC(=O)[C@H](Cc2c[nH]c3ccccc23)NC(=O)[C@@H](NC(=O)/C(=C/C)NC(=O)[C@@H](N)C(C)C)CSC[C@@H](C(=O)N[C@@H]2C(=O)N3CCC[C@H]3C(=O)NCC(=O)N[C@H](C(=O)N[C@H](C(=O)N[C@H]3CSC[C@@H]4NC(=O)[C@H](CC(=O)O)NC(=O)[C@H](CSC[C@@H]5NC(=O)[C@H](Cc6ccccc6)NC(=O)[C@H](CS/C=C\NC5=O)NC4=O)NC(=O)CNC(=O)CNC(=O)CNC(=O)[C@@H]4CCCN4C3=O)[C@@H](C)O)CSC2C)NC(=O)[C@H](CC(C)C)NC1=O` (stereo not given in full), for which the MIC (as a rule, the lowest concentration that inhibits growth of the organism) is 32 µg/mL (≈ 14.7 µM) against Enterococcus faecium [1] (L568, 24 h); 64 µg/mL (≈ 29.3 µM) in the assay on Enterococcus faecalis [2] (L559, 24 h); 8 µg/mL (≈ 3.66 µM) in the assay with Staphylococcus aureus [3] (ND035208, 24 h); at most 0.03 µg/mL with Streptococcus pneumoniae (ATCC 49619, 24 h); at most 0.03 µg/mL in the assay on Streptococcus pyogenes (L49, 24 h); 4 µg/mL (≈ 1.83 µM) against Staphylococcus aureus [4] (L819/ATCC 19636, 24 h). Moreover, the MIC in the assay on Enterococcus faecalis [5] (L560, 24 h) is 32 µg/mL (≈ 14.7 µM); with Enterococcus faecium [6] (L569, 24 h) it was 32 µg/mL (≈ 14.7 µM); against Staphylococcus aureus [7] (GISA L3798, 24 h), 16 µg/mL (≈ 7.33 µM).

`C=C1NC(=O)[C@H](Cc2c[nH]c3ccc(Cl)cc23)NC(=O)[C@@H](NC(=O)/C(=C/C)NC(=O)[C@@H](N)C(C)C)CSC[C@@H](C(=O)N[C@@H]2C(=O)N3CCC[C@H]3C(=O)NCC(=O)N[C@H](C(=O)N[C@H](C(=O)N[C@H]3CSC[C@@H]4NC(=O)[C@H](CC(=O)O)NC(=O)[C@H](CSC[C@@H]5NC(=O)[C@H](Cc6ccccc6)NC(=O)[C@H](CS/C=C\NC5=O)NC4=O)NC(=O)CNC(=O)CNC(=O)CNC(=O)[C@@H]4CCCN4C3=O)[C@@H](C)O)CSC2C)NC(=O)[C@H](CC(C)C)NC1=O` (stereo not given in full): the minimum inhibitory concentration (MIC) against Enterococcus faecium [1] (L568, 24 h) is 8 µg/mL (≈ 3.61 µM); against Enterococcus faecalis [2] (L559, 24 h) it was 8 µg/mL (≈ 3.61 µM); against Staphylococcus aureus [3] (ND035208, 24 h), 4 µg/mL (≈ 1.8 µM); against Streptococcus pneumoniae (ATCC 49619, 24 h), 0.03 µg/mL (≈ 0.0135 µM); with Streptococcus pyogenes (L49, 24 h), at most 0.001 µg/mL; in the assay on Staphylococcus aureus [4] (L819/ATCC 19636, 24 h) it was 0.5 µg/mL (≈ 0.225 µM). The MIC against Enterococcus faecalis [5] (L560, 24 h) is 4 µg/mL (≈ 1.8 µM); in the assay with Enterococcus faecium [6] (L569, 24 h) it was 8 µg/mL (≈ 3.61 µM); in the assay on Staphylococcus aureus [7] (GISA L3798, 24 h), 4 µg/mL (≈ 1.8 µM).

For the compound GENTAMICIN, the MIC against Enterococcus faecium [1] is 16 µg/mL; against Enterococcus faecalis [2] it was 4 µg/mL; against Staphylococcus aureus [3] it was over 128 µg/mL; with Streptococcus pneumoniae, 8 µg/mL; in the assay on Streptococcus pyogenes it was 16 µg/mL; in the assay with Staphylococcus aureus [4], 1 µg/mL. The minimal inhibitory concentration (MIC) against Enterococcus faecalis [5] was 4 µg/mL; with Enterococcus faecium [6], 16 µg/mL; with Staphylococcus aureus [7] it was 0.02 µg/mL.

As for `C=C1NC(=O)[C@H](Cc2c[nH]c3ccc(Cl)cc23)NC(=O)[C@@H](NC(=O)/C(=C/C)NC(=O)[C@@H](N)C(C)C)CSC[C@@H](C(=O)N[C@@H]2C(=O)N3CCC[C@H]3C(=O)NCC(=O)N[C@H](C(=O)N[C@H](C(=O)N[C@H]3CSC[C@@H]4NC(=O)[C@H](CC(=O)O)NC(=O)[C@H](CSC[C@@H]5NC(=O)[C@H](Cc6ccccc6)NC(=O)[C@H](CS/C=C\NC5=O)NC4=O)NC(=O)CNC(=O)CNC(=O)CNC(=O)[C@@H]4CC(O)CN4C3=O)[C@@H](C)O)CSC2C)NC(=O)[C@H](CC(C)C)NC1=O` (stereo not given in full), the MIC is 4 µg/mL (≈ 1.79 µM) with Enterococcus faecium [1] (L568, 24 h); 2 µg/mL (≈ 0.895 µM) against Enterococcus faecalis [2] (L559, 24 h); 1 µg/mL (≈ 0.448 µM) against Staphylococcus aureus [3] (ND035208, 24 h); 0.03 µg/mL (≈ 0.0134 µM) with Streptococcus pneumoniae (ATCC 49619, 24 h); at most 0.001 µg/mL against Streptococcus pyogenes (L49, 24 h); 0.25 µg/mL (≈ 0.112 µM) in the assay with Staphylococcus aureus [4] (L819/ATCC 19636, 24 h). In addition, the MIC is 2 µg/mL (≈ 0.895 µM) against Enterococcus faecalis [5] (L560, 24 h); 4 µg/mL (≈ 1.79 µM) against Enterococcus faecium [6] (L569, 24 h); 2 µg/mL (≈ 0.895 µM) in the assay on Staphylococcus aureus [7] (GISA L3798, 24 h).

As for `C=C1NC(=O)[C@H](Cc2c[nH]c3ccc(Cl)cc23)NC(=O)[C@@H](NC(=O)/C(=C/C)NC(=O)[C@@H](N)C(C)C)CSC[C@@H](C(=O)N[C@@H]2C(=O)N3CCC[C@H]3C(=O)NCC(=O)N[C@H](C(=O)N[C@H](C(=O)N[C@H]3CSC[C@@H]4NC(=O)[C@H](CC(=O)O)NC(=O)[C@H](CSC[C@@H]5NC(=O)[C@H](Cc6ccccc6)NC(=O)[C@H](CS/C=C\NC5=O)NC4=O)NC(=O)CNC(=O)CNC(=O)CNC(=O)[C@@H]4C(O)C(O)CN4C3=O)[C@@H](C)O)CSC2C)NC(=O)[C@H](CC(C)C)NC1=O` (stereo not given in full), the MIC in the assay on Enterococcus faecium [1] (L568, 24 h) is 4 µg/mL (≈ 1.78 µM); against Enterococcus faecalis [2] (L559, 24 h) it was 2 µg/mL (≈ 0.889 µM); with Staphylococcus aureus [3] (ND035208, 24 h), 1 µg/mL (≈ 0.444 µM); against Streptococcus pneumoniae (ATCC 49619, 24 h) it was 0.015 µg/mL (≈ 0.00667 µM); with Streptococcus pyogenes (L49, 24 h), at most 0.001 µg/mL; in the assay with Staphylococcus aureus [4] (L819/ATCC 19636, 24 h) it was 0.25 µg/mL (≈ 0.111 µM). The MIC against Enterococcus faecalis [5] (L560, 24 h) was determined as 1 µg/mL (≈ 0.444 µM); in the assay with Enterococcus faecium [6] (L569, 24 h), 4 µg/mL (≈ 1.78 µM); in the assay on Staphylococcus aureus [7] (GISA L3798, 24 h), 1 µg/mL (≈ 0.444 µM).

For the origin of these results see ChEMBL document CHEMBL3102785, “Characterization of the congeners in the lantibiotic NAI-107 complex” (2014).
